Results as given in ChEMBL document CHEMBL4177680, “Discovery of a Potent, Selective T-type Calcium Channel Blocker as a Drug Candidate for the Treatment of Generalized Epilepsies” (J Med Chem, 2017).
Values belong to the compound of their own block, whether it stands above or below them.

Tests used:
[1] = system: Salmonella typhimurium; experiment: Mutagenicity in Salmonella typhimurium TA100 assessed as increase in number of revertants in presence of rat liver S9 fraction by Ames test relative to control; format: toxicity, organism-based; details: salmonella enterica subsp. enterica serovar typhimurium
[2] = system: Salmonella typhimurium; experiment: Mutagenicity in Salmonella typhimurium TA98 assessed as increase in number of revertants in presence of rat liver S9 fraction by Ames test relative to control; format: toxicity, organism-based; details: salmonella enterica subsp. enterica serovar typhimurium
[3] = Drug level in Wistar rat cerebrospinal fluid at 10 mg/kg administered via oral gavage measured after 1 hr by LC-MS/MS method; format: ADME, organism-based; details: read-out: Drug uptake
How it was run: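 Wistar rats given 10 mg/kg po and killed at 1 h. Brain, plasma and CSF concentrations measured; free brain and plasma levels reported from unbound fractions. Mean ± SD, n = 3.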

[4] = Free drug level in Wistar rat brain at 10 mg/kg administered via oral gavage measured after 1 hr by rapid equilibrium dialysis method; format: ADME, organism-based; details: in vivo
[5] = Fraction unbound in Wistar rat plasma at 10 mg/kg administered via oral gavage measured after 1 hr by rapid equilibrium dialysis method; format: ADME, organism-based; details: in vivo
[6] = Covalent protein binding in human liver microsomes at 10 uM after 1 hr in presence of NADPH regenerating system by liquid scintillation counting method; format: ADME, microsome
[7] = Drug metabolism in human plasma assessed as 3-amino-1-(3,4-difluorobenzyl)pyrazole formation at 10 uM by LC-MS/MS method; format: ADME, cell-free
[8] = Total drug level in Wistar rat brain at 10 mg/kg administered via oral gavage measured after 1 hr by LC-MS/MS method; format: ADME, organism-based; details: read-out: Drug uptake
[9] = Drug metabolism in rat plasma assessed as 3-amino-1-(3,4-difluorobenzyl)pyrazole formation at 10 uM by LC-MS/MS method; format: ADME, cell-free
[10] = Chemical stability of the compound in amorphous form at room temperature; format: physicochemical
[11] = Half life in human plasma at 10 uM by LC-MS/MS method; format: ADME, cell-free
[12] = Half life in rat plasma at 10 uM by LC-MS/MS method; format: ADME, cell-free
[13] = system: MDR1; experiment: Apparent permeability across apical to basolateral side in MDCK cells expressing MDR1 at 1 uM measured every 30 mins for 2 hrs; format: ADME, cell-based, Canis lupus familiaris; details: dog
[14] = system: MDR1; experiment: Apparent permeability across basolateral to apical side in MDCK cells expressing MDR1 at 1 uM measured every 30 mins for 2 hrs; format: ADME, cell-based, Canis lupus familiaris; details: dog
[15] = Drug level in human plasma treated with N-(1-(3,4-Difluorobenzyl)-1H-pyrazol-3-yl)-2-(1H-indol-5-yl)acetamide at 10 uM by LC-MS/MS method; format: ADME, cell-free
[16] = Drug level in rat plasma treated with N-(1-(3,4-Difluorobenzyl)-1H-pyrazol-3-yl)-2-(1H-indol-5-yl)acetamide at 10 uM by LC-MS/MS method; format: ADME, cell-free
[17] = Drug metabolism in human plasma at 10 uM after 6 hrs by LC-MS/MS method; format: ADME, cell-free; details: read-out: Drug metabolism
[18] = Intrinsic clearance in human liver microsomes assessed per mg of protein at 1 uM after 15 mins in presence of NADPH regenerating system by LC-MS/MS method; format: ADME, microsome; details: read-out: CLH
[19] = Clearance in Wistar rat at 1 mg/kg, iv administered via 5 mins infusion by LC-MS/MS method; format: ADME, organism-based; details: in vivo
[20] = Intrinsic clearance in Wistar rat liver microsomes assessed per mg of protein at 1 uM after 15 mins in presence of NADPH regenerating system by LC-MS/MS method; format: ADME, microsome; details: read-out: CLH
[21] = Cmax in Wistar rat plasma at 10 mg/kg administered via oral gavage by LC-MS/MS method; format: ADME, organism-based; design: dose 10 mg/kg, route oral
[22] = system: Cavia porcellus; experiment: Unbound Cmax in Dunkin-Hartley guinea pig at 30 mg/kg, po; format: ADME, organism-based; details: in vivo
[23] = Clearance in Beagle dog at 1 mg/kg, iv administered via 15 mins infusion by LC-MS/MS method; format: ADME, organism-based, Canis lupus familiaris; details: in vivo
[24] = Clearance in cynomolgus monkey at 1 mg/kg, iv administered via 15 mins infusion by LC-MS/MS method; format: ADME, organism-based, Macaca fascicularis; details: in vivo
[25] = Half life in Wistar rat at 1 mg/kg, iv administered via 5 mins infusion by LC-MS/MS method; format: ADME, organism-based; details: in vivo
[26] = Intrinsic clearance in monkey liver microsomes assessed per mg of protein at 1 uM after 15 mins in presence of NADPH regenerating system by LC-MS/MS method; format: ADME, Macaca mulatta, microsome; details: rhesus monkey, read-out: CLH
[27] = Fraction unbound in audiogenic seizure-sensitive juvenile DBA/2J mouse brain at 100 mg/kg administered via oral gavage measured at 3 hrs; format: ADME, organism-based; details: in vivo
[28] = Oral bioavailability in Wistar rat at 10 mg/kg administered via gavage by LC-MS/MS method; format: ADME, organism-based; details: in vivo
[29] = system: Cynomolgus monkey; experiment: Unbound Cmax in cynomolgus monkey at 1000 mg/kg, po; format: ADME, organism-based, Macaca fascicularis; details: in vivo
[30] = system: Canis familiaris; experiment: Unbound Cmax in Beagle dog at 10 mg/kg, po; format: ADME, organism-based, Canis lupus familiaris; details: in vivo
[31] = system: Rattus norvegicus; experiment: Unbound Cmax in normotensive Wistar rat at 30 mg/kg, po; format: ADME, organism-based; details: in vivo
[32] = Clearance in NMRI mouse at 1 mg/kg, iv as slow bolus dose by LC-MS/MS method; format: ADME, organism-based; details: in vivo
[33] = system: Rattus norvegicus; experiment: Unbound Cmax in spontaneously hypertensive Wistar-Kyoto rat at 30 mg/kg, po; format: ADME, organism-based; details: in vivo

SMILES: Nc1ccn(Cc2ccc(F)cc2)n1
fold change (FC) [1]: 10.2 | fold change (FC) [2]: 4.1

SMILES: Nc1ccn(Cc2ccccc2)n1
fold change (FC) [1]: 30.3 | fold change (FC) [2]: 15.3

SMILES: [3H]c1cc(NC(=O)Cc2ccc(C3(C(F)(F)F)CC3)cc2)nn1Cc1ccc(C#N)cn1
PB [6]: 72 pmol/mg/h

SMILES: N#Cc1cc(Cn2ccc(N)n2)ccc1F
fold change (FC) [1]: 1.5 | fold change (FC) [2]: 1.5

SMILES: Nc1nc(Cc2ccc(F)c(F)c2)cs1
fold change (FC) [1]: 1.1 | fold change (FC) [2]: 2.7

SMILES: N#Cc1cn(Cc2ccc(F)c(F)c2)nc1N
fold change (FC) [1]: 1.1 | fold change (FC) [2]: 1.1

SMILES: N#Cc1ccc(Cn2ccc(N)n2)cc1F
fold change (FC) [1]: 2.2 | fold change (FC) [2]: 1.2

SMILES: N#Cc1nc(Cn2ccc(N)n2)ccc1F
fold change (FC) [1]: 1.4 | fold change (FC) [2]: 1.2

SMILES: N#Cc1ccc(Cn2ccc(N)n2)cc1
fold change (FC) [1]: 1.1 | fold change (FC) [2]: 1.5

SMILES: Nc1ncn(Cc2ccc(F)c(F)c2)n1
fold change (FC) [1]: 1.1 | fold change (FC) [2]: 1.1

SMILES: N#Cc1ccc(Cn2ccc(N)n2)nc1
fold change (FC) [1]: 1.3 | fold change (FC) [2]: 1

SMILES: Nc1cnn(Cc2ccc(F)c(F)c2)n1
fold change (FC) [1]: 3.3 | fold change (FC) [2]: 1.3

SMILES: Cc1ccc(Cn2ccc(N)n2)cc1
fold change (FC) [1]: 19.8 | fold change (FC) [2]: 15.1

SMILES: COc1ccc(Cn2ccc(N)n2)cc1
fold change (FC) [1]: 20.8 | fold change (FC) [2]: 8

SMILES: Nc1ccn(CC2CCC(F)(F)CO2)n1 (stereo in doubt; 14a)
fold change (FC) [1]: 1.3 | fold change (FC) [2]: 1.4

SMILES: Nc1ccn(CC2CCC(F)(F)CO2)n1 (stereo in doubt; 14b)
fold change (FC) [1]: 2.5 | fold change (FC) [2]: 1.1

SMILES: CC(C)c1ccc(CC(=O)Nc2ccn(CC3CCC(F)(F)CO3)n2)cc1 (stereo in doubt; 15a)
clearance [19]: > 100 mL/min/kg | microsomal CLint at […], 1 µM [20]: > 500 µL/min/mg | microsomal CLint at […], 1 µM [18]: 43 µL/min/mg

Now from value to compound, other results behind:

concentration at 1 h [3]: 92 nM | Drug uptake(free) [4]: 51 nM | Cp(f) [5]: 72 nM
SMILES: Cn1ncc2cc(CC(=O)Nc3ccn(Cc4ccc(F)c(F)c4)n3)ccc21

Drug uptake(free) [4]: 2.4 nM
SMILES: CC(C)(C)c1ccc(CC(=O)Nc2ncn(Cc3ccc(F)c(F)c3)n2)cc1

Drug metabolism [7]: Metabolite_Detected | concentration at 1 h [3]: 164 nM | Drug uptake(free) [4]: 52 nM | concentration at 1 h [8]: 4680 nM | Drug metabolism [9]: Metabolite_Detected | Stability [10]: Unstable | half-life at 10 µM [11]: 2 h | half-life at 10 µM [12]: 5 h
SMILES: O=C(Cc1ccc2[nH]ccc2c1)Nc1ccn(Cc2ccc(F)c(F)c2)n1

Drug uptake(free) [4]: 4.8 nM
SMILES: CCc1cc(CC(=O)Nc2ccn(Cc3ccc(C#N)cn3)n2)ccc1OCC(F)(F)F

Papp A→B at 2 h, 1 µM [13]: 11 ×10⁻⁶ cm/s | Papp B→A at 2 h, 1 µM [14]: 59 ×10⁻⁶ cm/s
SMILES: Cn1c(=O)oc2cc(CC(=O)Nc3ccn(Cc4ccc(F)c(F)c4)n3)ccc21

concentration at 1 h [3]: 135 nM | Drug uptake(free) [4]: 63 nM | concentration at 1 h [8]: 2990 nM
SMILES: O=C(Cc1ccc(C2(F)COC2)cc1)Nc1ccn(Cc2ccc(F)c(F)c2)n1

Drug uptake(free) [4]: 63 nM
SMILES: Cn1ncc2cc(CC(=O)Nc3cnn(Cc4ccc(F)c(F)c4)n3)ccc21

concentration at 1 h [3]: 50 nM | concentration at 1 h [8]: 4110 nM | Stability [10]: Unstable
SMILES: O=C(Cc1ccc2cc[nH]c2c1)Nc1ccn(Cc2ccc(F)c(F)c2)n1

Drug metabolism [15]: Metabolite_Detected | Drug metabolism [16]: Metabolite_Detected
SMILES: Nc1ccn(Cc2ccc(F)c(F)c2)n1
fold change (FC) [1]: 1.2 | fold change (FC) [2]: 2.7

metabolised at 6 h, 10 µM [17]: < 1%
SMILES: COc1ccc(C2(C(=O)Nc3ccn(Cc4ccccc4)n3)CC2)cc1

Drug uptake(free) [4]: 6.1 nM | microsomal CLint at […], 1 µM [18]: 6 µL/min/mg
SMILES: CC(C)(C)c1ccc(CC(=O)Nc2ccn(Cc3ccc(C#N)cn3)n2)cc1

metabolised at 6 h, 10 µM [17]: 4%
SMILES: CC(C)c1ccc(CC(=O)Nc2ccn(Cc3ccccc3)n2)cc1

metabolised at 6 h, 10 µM [17]: 7%
SMILES: CC(C(=O)Nc1ccn(Cc2ccc(F)cc2)n1)c1ccc(N(C)C)cc1 (racemic)

clearance [19]: 24 mL/min/kg | Drug uptake(free) [4]: 29 nM | Cmax [21]: 1900 nM | fCmax [22]: 140 nM | microsomal CLint at […], 1 µM [20]: 59 µL/min/mg | clearance at […] [23]: 0.9 mL/min/kg | clearance at […] [24]: 5.5 mL/min/kg | half-life [25]: 2.5 h | microsomal CLint at […], 1 µM [26]: 9 µL/min/mg | bioavailability [28]: 75% | fCmax [29]: 160 nM | fCmax [30]: 140 nM | fCmax [31]: 190 nM | clearance [32]: 13 mL/min/kg | fCmax [33]: 90 nM | microsomal CLint at […], 1 µM [18]: 24 µL/min/mg
SMILES: N#Cc1ccc(Cn2ccc(NC(=O)Cc3ccc(C4(C(F)(F)F)CC4)cc3)n2)nc1 [APINOCALTAMIDE]
Drug uptake(free) [27]: 244 nM
